# In ChEMBL document CHEMBL1123566, “Synthesis and cardiac electrophysiological activity of 2- and 3-[(substituted phenyl)alkyl]quinuclidines. Structure-activity relationships” (1987):
# Legend:
# Canis familiaris [1] = organism: Canis familiaris; assay: In vitro electrophysiological evaluation in canine cardiac Purkinje fibres reported as percent change Vmax concentration range of 0.1-30 uM; Minimal (<IO%increase or a decrease in CT); format: functional; details: Canis lupus familiaris; Purkinje fiber
# In short: (§1)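 Canine cardiac Purkinje fibres, intracellular microelectrode recording, paced at a basic cycle length of 1 s. APD95 and Vmax read simultaneously. Compound: 10 mM stock in deionized water, diluted into Tyrode's solution, tested over the stated concentration range. Each fibre used once as its own control. Result is % change from control, given at 10 µM or as the maximum with its concentration. M = <10% decrease or an increase in Vmax.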
# Canis familiaris [2] = assay: Conduction time was determined by intraduodenal administration of two dosages of 10 mg/kg of compound in anesthetized dogs. Value was reported for experiment 2; format: functional, Canis lupus familiaris
# In short: (§2)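 Anesthetized dogs; compound given intraduodenally, generally as two doses, the second a cumulative (high) dose. LV functional refractory period and conduction time measured 15, 30 and 45 min after dosing; heart rate and blood pressure measured during nonpacing intervals. Values are % change from control, given per individual animal. Active if FRP or CT prolonged by ≥12%.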
# Canis familiaris [3] = organism: Canis familiaris; assay: In vitro electrophysiological evaluation in canine cardiac ventricular muscle reported as % change for conduction time(CT) at 0.1-30 uM concentration range; Minimal (<IO%increase or a decrease in CT); format: functional, Canis lupus familiaris, Muscle tissue
# Canis familiaris [4] = assay: Heart rate was determined by intraduodenal administration of two dosages of 10 mg/kg of (high dose) compound in anesthetized dogs. Value was reported for experiment 1; format: functional, Canis lupus familiaris; in short: as §2
# Canis familiaris [5] = assay: Conduction time was determined by intraduodenal administration of two dosages of 10 mg/kg (high dose) of compound in anesthetized dogs. Value was reported for experiment 1; format: functional, Canis lupus familiaris; in short: as §2
# Canis familiaris [6] = organism: Canis familiaris; assay: In vitro electrophysiological activity in canine cardiac Purkinje fibres given as maximum % change for action potential duration at 0.1-10 uM concentration; format: functional, Canis lupus familiaris, Purkinje fiber
# In short: (§3)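 Canine cardiac Purkinje fibres, intracellular recording at 1 s basic cycle length, over cumulative concentration ranges. Compound 10 mM stock in deionized water diluted into Tyrode's. Each fibre used once as its own control. Value is the maximum % change from control in APD at 95% repolarization, with the concentration where it occurred; both values given if a biphasic response (>20% reversal) occurred.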
# Canis familiaris [7] = organism: Canis familiaris; assay: In vitro electrophysiological evaluation in canine cardiac ventricular muscle reported as % change for the functional refractory period (FRP) concentration range of 0.1-30 uM; set-up: species or system Canis lupus familiaris, Muscle tissue
# In short: (§4)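 Canine right ventricle and papillary muscle strips in oxygenated Tyrode's solution, fitted with stimulating and recording electrodes. The extra-stimulus conduction-interval method was adapted for in vitro use. FRP and CT were read from a conduction-interval curve before and after various compound concentrations, and expressed as percent change from control. Compounds were taken from 10 mM deionized-water stock into Tyrode's. Each strip was used once as its own control.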
# Canis familiaris [8] = assay: Mean arterial blood pressure was determined by intraduodenal administration of two dosages of 10 mg/kg of (high dose) compound in anesthetized dogs. Value was reported for experiment 1; format: functional, Canis lupus familiaris
# In short: (§5)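 Anesthetized dogs received two intraduodenal doses, the second cumulative (low dose/high dose). Left ventricular FRP and CT were measured 15, 30 and 45 min after dosing. Heart rate and mean blood pressure were taken during nonpacing intervals. Values are percent change from control. The vehicle was 5% dextrose in water/tragacanth. Activity was defined as ≥12% prolongation of FRP or CT.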
# Canis familiaris [9] = assay: Left ventricular refractory period was determined by intraduodenal administration of two dosages of 3 mg/kg of (low dose) compound in anesthetized dogs. Value was reported for experiment 1; format: functional, Canis lupus familiaris, Cardiac ventricle; in short: as §5
# Canis familiaris [10] = assay: Heart rate was determined by intraduodenal administration of two dosages of 3 mg/kg of (low dose) compound in anesthetized dogs. Value was reported for experiment 1; format: functional, Canis lupus familiaris; in short: as §2
# Canis familiaris [11] = organism: Canis familiaris; assay: In vitro electrophysiological evaluation in canine cardiac Purkinje fibres reported as maximum percent change Vmax concentration range of 0.1-30 uM; Minimal (<IO%increase or a decrease in CT); format: functional; details: Canis lupus familiaris; Purkinje fiber; in short: as §1
# Canis familiaris [12] = assay: Conduction time was determined by intraduodenal administration of two dosages of 3 mg/kg (low dose) of compound in anesthetized dogs. Value was reported for experiment 1; format: functional, Canis lupus familiaris; in short: as §2
# Canis familiaris [13] = assay: Left ventricular refractory period was determined by intraduodenal administration of two dosages of 10 mg/kg of (high dose) compound in anesthetized dogs. Value was reported for experiment 1; format: functional, Canis lupus familiaris, Cardiac ventricle; in short: as §5
# Canis familiaris [14] = assay: Left ventricular refractory period was determined by intraduodenal administration of two dosages of 10 mg/kg of compound in anesthetized dogs. Value was reported for experiment 2; format: functional, Canis lupus familiaris, Cardiac ventricle
# Canis familiaris [15] = organism: Canis familiaris; assay: In vitro electrophysiological evaluation in canine cardiac Purkinje fibres reported as maximum percent change Vmax concentration range of 0.1-10 uM; Minimal (<IO%increase or a decrease in CT); format: functional; details: Canis lupus familiaris; Purkinje fiber; in short: as §1
# Canis familiaris [16] = organism: Canis familiaris; assay: In vitro electrophysiological activity in canine cardiac Purkinje fibres given as maximum % change for action potential duration at 0.1-30 uM concentration; format: functional, Canis lupus familiaris, Purkinje fiber; in short: as §3
# Canis familiaris [17] = organism: Canis familiaris; assay: In vitro electrophysiological evaluation in canine cardiac Purkinje fibres reported as % change for action potential duration at 0.1-30 uM concentration range; format: functional, Canis lupus familiaris, Purkinje fiber; in short: as §1
# Canis familiaris [18] = organism: Canis familiaris; assay: In vitro electrophysiological evaluation in canine cardiac ventricular muscle reported as maximum % change for conduction time(CT) at 0.1-30 uM concentration range; Minimal (<IO%increase or a decrease in CT); format: functional, Canis lupus familiaris, Muscle tissue; in short: as §4
# Canis familiaris [19] = organism: Canis familiaris; assay: In vitro electrophysiological evaluation in canine cardiac Purkinje fibres reported as percent change Vmax concentration range of 0.1-10 uM; Minimal (<IO%increase or a decrease in CT); format: functional; details: Canis lupus familiaris; Purkinje fiber; in short: as §1
# Canis familiaris [20] = organism: Canis familiaris; assay: In vitro electrophysiological evaluation in canine cardiac ventricular muscle reported as maximum % change for functional refractory period (FRP) at 0.1-30 uM concentration range; set-up: species or system Canis lupus familiaris, Muscle tissue; in short: as §4
# Canis familiaris [21] = assay: Effective dose administered intravenously to elicit Antiarrhythmic efficacy in anesthetized dogs was reported. Value in parenthesis indicates no. of animals effective at that dose.; format: functional, Canis lupus familiaris, Heart
# In short: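 Dogs are anesthetized and the chest reopened. Stimulating and recording electrodes go on the myocardium. Reproducible PES-induced sustained VT or VF is confirmed first; SVT is ended by burst pacing and VF by DC countershock. Compound is given iv in 0.9% saline and inducibility retested. A dose counts as effective when SVT/VF cannot be reinduced in two of three animals.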
# Canis familiaris [22] = assay: Heart rate was determined by intraduodenal administration of two dosages of 10 mg/kg of compound in anesthetized dogs. Value was reported for experiment 2; format: functional, Canis lupus familiaris; in short: as §2
# Canis familiaris [23] = assay: Mean arterial blood pressure was determined by intraduodenal administration of two dosages of 3 mg/kg of (low dose) compound in anesthetized dogs. Value was reported for experiment 1; format: functional, Canis lupus familiaris; in short: as §5
# Canis familiaris [24] = assay: Mean arterial blood pressure was determined by intraduodenal administration of two dosages of 10 mg/kg of compound in anesthetized dogs. Value was reported for experiment 2; format: functional, Canis lupus familiaris; in short: as §5
# Canis familiaris [25] = organism: Canis familiaris; assay: In vitro electrophysiological evaluation in canine cardiac Purkinje fibres reported as % change for action potential duration at 0.1-10 uM concentration range; format: functional, Canis lupus familiaris, Purkinje fiber; in short: as §1
compound,measurement,setting,value
CCCCCCC[N+]12CCC(CC1)/C(=C/Cc1ccc(Cl)cc1)C2.[Br-],Vmax,Canis familiaris [1],< 10%
same,CT,Canis familiaris [2],5%
same,CT,Canis familiaris [3],<10%
same,HR,Canis familiaris [4],-9%
same,CT,Canis familiaris [5],-5%
same,APD95,Canis familiaris [6],50%
same,FRP,Canis familiaris [7],21%
same,Mean blood pressure,Canis familiaris [8],15%
same,LV FRP,Canis familiaris [9],2%
same,HR,Canis familiaris [10],5%
same,Vmax,Canis familiaris [11],< 10%
same,CT,Canis familiaris [12],0%
same,LV FRP,Canis familiaris [13],15%
same,LV FRP,Canis familiaris [14],16%
same,Vmax,Canis familiaris [15],< 10%
same,APD95,Canis familiaris [16],64%
same,APD95,Canis familiaris [17],64%
same,CT,Canis familiaris [18],<10%
same,Vmax,Canis familiaris [19],< 10%
same,FRP,Canis familiaris [20],30%
same,Effective dose,Canis familiaris [21],0.3 mg/kg
same,HR,Canis familiaris [22],-13%
same,Mean blood pressure,Canis familiaris [23],5%
same,Mean blood pressure,Canis familiaris [24],42%
same,APD95,Canis familiaris [25],40%
